Compound activity (PubChem)
RGS4 inh = human RGS4 inhibition. HEK293 M3R/RGS4 inducible, Fluo-4 calcium flux; hits give high values; triggered by carbachol at its EC20. B-score at 10 µM. 310,000 compounds, 0.45% hits;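 active = B-score, a plate-corrected calcium signal, over three deviations above library mean, with baseline fluorescence within five deviations of library mean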;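 also: RGS4 expression induced by doxycycline in cells with stable M3 receptor; B-score is computed from the integrated fluorescence ratio over baseline after carbachol; higher B-score means a larger calcium signal and so more RGS4 inhibition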
Target sequence (P49798 whole entry, looked up): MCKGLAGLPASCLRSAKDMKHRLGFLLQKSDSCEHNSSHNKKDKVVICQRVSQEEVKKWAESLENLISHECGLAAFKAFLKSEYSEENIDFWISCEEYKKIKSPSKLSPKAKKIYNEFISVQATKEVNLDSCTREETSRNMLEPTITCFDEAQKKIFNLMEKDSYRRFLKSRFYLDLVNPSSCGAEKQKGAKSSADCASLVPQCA
RGS4 act = RGS4 potentiation or activation | HEK293 M3R/inducible RGS4, carbachol calcium flux Fluo4; hits give low values | B-score at 10 µM | 310,000 compounds, 0.92% hits;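 active = B-score of the integrated calcium signal more than 4 SD below the library mean, with starting fluorescence not abnormally high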;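 also: negative B-score means reduced calcium response which marks RGS4 activation or potentiation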
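System: HEK293 FlpIn-TREx cells, stable M3R, doxycycline-inducible RGS4. Timing: overnight RGS4 induction, 30 min dye load 37 °C, 20 min compound RT. Also added: carbachol, ECmax concentration. Measured by: Fluo4 fluorescence kinetic imaging of calcium. Evaluation: integrated calcium ratio converted to B score.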
MrgX1 antag = human MrgX1 receptor antagonism, primary screen; MRGX1-HEK293 calcium flux, Fluo-4, BAM8-22 antagonism; hits give low values; B-score at 10 µM; AID 588676; 310,000 compounds, 1.3% hits; Q96LB2;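 active = calcium-response B-score plate-corrected more than 3 library SD below zero, starting fluorescence within 5 deviations, no agonist response on first addition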;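 also: peak minus trough fluorescence over baseline after final BAM8-22 challenge near maximal dose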
Target sequence (Q96LB2 whole entry, looked up): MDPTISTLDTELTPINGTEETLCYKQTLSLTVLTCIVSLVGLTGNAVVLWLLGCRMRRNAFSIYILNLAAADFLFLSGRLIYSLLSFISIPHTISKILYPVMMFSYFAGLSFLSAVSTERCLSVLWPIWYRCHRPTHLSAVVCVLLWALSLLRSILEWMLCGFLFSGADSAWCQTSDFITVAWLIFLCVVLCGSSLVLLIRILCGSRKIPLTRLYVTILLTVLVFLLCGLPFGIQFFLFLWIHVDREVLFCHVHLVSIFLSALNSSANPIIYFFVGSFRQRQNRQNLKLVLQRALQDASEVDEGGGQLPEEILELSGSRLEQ
MrgX1 ag = agonists of human MrgX1 receptor; Q96LB2; MrgX1-HEK293 cells, Fluo-4 calcium fluorescence, agonist mode; hits give high values; B-score at 10 µM; 310,000 compounds, 0.44% hits;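 active = calcium response B-score plate-corrected fluorescence ratio at least 3 library SD, with starting fluorescence B-score inside 5 SD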
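Material – MrgX1-expressing HEK293 cells · Input – 15,000 cells seeded per well · Dosing – compound as first of three additions · Times – overnight seeding, then 1 h dark dye loading · Measured by – kinetic Fluo-4 NW fluorescence of intracellular calcium · Read-out – B-scored fluorescence response ratio · Benchmarks – positive and negative control wells on each plate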
MrgX1 PAM = allosterically activates human MrgX1 receptor signaling | Q96LB2 | MrgX1-HEK293, Fluo-4 calcium flux, FDSS; hits give high values | B-score at 10 µM | 310,000 compounds, 0.63% hits | AID 588675;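 active = plate-corrected calcium response at least 3 library SD above typical, normal starting fluorescence, not activating the receptor alone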;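 also: compound read alongside a low EC10 to EC30 dose of BAM8-22 agonist; peak minus trough fluorescence over baseline measured at the second addition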
MrgX1 allo conf = confirmation of human MrgX1 receptor positive allosteric modulators; AID 602413; activation (ratio percentage), % at 10 µM; 1,200 compounds, 13% hits; shares compounds with MrgX1 PAM; MrgX1-HEK293, Fluo-4 calcium fluorescence, FDSS;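 active = ratio at least 3 SD above the weak peptide control, stable starting fluorescence, no direct agonism earlier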;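 also: compound followed by low BAM8-22 agonist challenge near EC20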
HEK293 Ca flux = MrgX1 antagonist counter-screen hit in parental HEK293 cells; AID 624111; 4,000 compounds, 2% hits; shares compounds with MrgX1 antag; Fluo-4 calcium fluorescence, FDSS; fluorescence ratio F(max-min)/F0 at 10 µM;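 active = duplicate-averaged calcium fluorescence ratio at least three times the standard deviation of buffer wells, a nonspecific response in parental cells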
HEK293 Ca counter = activity in parental HEK293 cells without MrgX1. 4,000 compounds, 0.4% hits. fluorescence ratio F(max-min)/F0 at 10 µM. parental HEK293 calcium flux, Fluo-4 fluorescence ratio; hits give high values. shares compounds with MrgX1 antag;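 active = calcium fluorescence ratio, averaged over duplicates, at least 3 SD of the buffer-well ratio, meaning a nonspecific response in receptor-free cells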;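 also: untransfected parental HEK293 lacking MrgX1 used as counterscreen for MrgX1 allosteric activators; fluorescence change taken during the second addition on a kinetic imager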
HEK293 Ca cntr2 = counter-screen for MrgX1 activators: effect in parental HEK293 cells | shares compounds with MrgX1 antag | Fluo-4 calcium fluorescence (FDSS); hits give high values | fluorescence ratio F(max-min)/F0 at 10 µM | 4,000 compounds, 8.7% hits;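 active = calcium fluorescence ratio at least three times the spread of buffer wells, meaning a non-specific response in parental cells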
Large screens that a line does not name were inactive (follow-up assays come after a bar, where shown). Shown are actives, neighbours in structure and some others; about 3.5% of the full set was active somewhere.

CCN1C(=O)C(NC(C)=O)c2cc(OC)ccc21 (stereo unspecified)	none
C/C(=N/OCC(=O)Nc1ccc(C)cc1C)c1cccs1	MrgX1 PAM 27.2 | MrgX1 allo conf 3.9% | HEK293 Ca flux inactive | HEK293 Ca counter inactive | HEK293 Ca cntr2 inactive
Cc1ccc(NC(=O)COC(=O)C2C3CC4OC(=O)C2C4C3)cc1 (stereo unspecified)	MrgX1 PAM 26 | MrgX1 allo conf inactive | HEK293 Ca flux inactive | HEK293 Ca counter inactive | HEK293 Ca cntr2 inactive
COc1ccc(CCNc2ccc([N+](=O)[O-])cn2)cc1	none
O=C(COC(=O)c1ccc(CNS(=O)(=O)c2ccc(F)c(Cl)c2)cc1)NC1CCCCCCC1	none
Cc1cccc(C)c1NC1=NC(=S)N(c2ccc(C(=O)O)cc2)C12CCCCC2	MrgX1 PAM 7.24 | MrgX1 allo conf inactive | HEK293 Ca flux inactive | HEK293 Ca counter inactive | HEK293 Ca cntr2 inactive
COC(=O)C1=C(C)NC(=S)N(C(C)=O)C1c1ccc(OC)c(OC)c1 (stereo unspecified)	none
Nc1cc(Cl)ccc1Oc1ccccc1	MrgX1 PAM 20 | MrgX1 allo conf inactive | HEK293 Ca flux inactive | HEK293 Ca counter inactive | HEK293 Ca cntr2 inactive
Cc1ccc(-c2cc(N)n(-c3ccc(C)cc3)n2)cc1	MrgX1 PAM 7.23 | MrgX1 allo conf inactive | HEK293 Ca flux inactive | HEK293 Ca counter inactive | HEK293 Ca cntr2 inactive
Cc1cc(C(=O)OC(C)C(=O)N2CCc3ccccc32)ccc1[N+](=O)[O-] (stereo unspecified)	none
Cc1ccc(S(=O)(=O)NC(=S)NC2CCCCC2)cc1	MrgX1 PAM 9.98 | MrgX1 allo conf inactive | HEK293 Ca flux inactive | HEK293 Ca counter inactive | HEK293 Ca cntr2 inactive
Cc1c(OC(C)C(=O)NCCCN2CCOCC2)ccc2c3c(c(=O)oc12)CCCC3 (stereo unspecified)	MrgX1 PAM 6.9 | MrgX1 allo conf inactive | HEK293 Ca flux inactive | HEK293 Ca counter inactive | HEK293 Ca cntr2 inactive
Cc1cccc(CN2CCCC(C(=O)N3CCCCC3)C2)c1 (stereo unspecified)	none
CCOC(=O)c1[nH]c2ccc(OC)cc2c1NC(=O)CN1CCc2ccccc2C1	MrgX1 PAM 8.1 | MrgX1 allo conf inactive | HEK293 Ca flux inactive | HEK293 Ca counter inactive | HEK293 Ca cntr2 inactive
CCOC(=O)C(Cc1ccccc1)C(=O)NCc1cccnc1 (stereo unspecified)	MrgX1 PAM 14 | MrgX1 allo conf inactive | HEK293 Ca flux inactive | HEK293 Ca counter inactive | HEK293 Ca cntr2 inactive
O=C(O)CCC(=O)Nc1nc2nccc(-c3ccccc3)n2n1	none
CCCCc1ccc(S(=O)(=O)Nc2ccc(C)c(NS(C)(=O)=O)c2)cc1	MrgX1 PAM 9.7 | MrgX1 allo conf inactive | HEK293 Ca flux inactive | HEK293 Ca counter inactive | HEK293 Ca cntr2 inactive
C=CCn1c(SCC(=O)N(CCOC)c2c(N)n(CCCC)c(=O)[nH]c2=O)nnc1-c1ccc(Cl)cc1	none
Cc1cccc(S(=O)(=O)Nc2cccc3c2C(=O)c2ccccc2-3)c1	MrgX1 PAM 14.9 | MrgX1 allo conf inactive | HEK293 Ca flux inactive | HEK293 Ca counter inactive | HEK293 Ca cntr2 46.8
COCCCn1c(SCC(=O)N2CC(=O)Nc3ccccc32)nnc1-c1ccoc1C	none
CC(C)CC(C(=O)Nc1oc(-c2ccco2)c(-c2ccco2)c1C#N)N1C(=O)c2ccccc2C1=O (stereo unspecified)	none
NC(=O)N/N=C/C=C/c1ccc(F)cc1	none
COc1ccc(OCC(=O)Nc2ccccc2-c2ccccc2)cc1	MrgX1 PAM 12.2 | MrgX1 allo conf inactive | HEK293 Ca flux inactive | HEK293 Ca counter inactive | HEK293 Ca cntr2 inactive
CC(=O)N1N=C(c2cccc(NS(=O)(=O)c3ccc(C)cc3)c2)CC1c1ccco1 (stereo unspecified)	none
